Experimental data from ChEMBL document CHEMBL1152473, “Synthesis, characterization and antibacterial activity of some triazole Mannich bases carrying diphenylsulfone moieties” (2009).
≈ marks a conversion by molar mass, not a printed value. Calls of active or inactive are those of the source. The rule behind the calls is not given here.

How the values were obtained:
Type in all cases: functional
[1] = tested on: Enterococcus faecalis; experiment: Antibacterial activity against Enterococcus faecalis ATCC 19433 after 18 to 24 hrs by liquid broth method
Outline: (§1)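 Serial two-fold dilution in liquid broth in 96-well plates. Compounds were added from DMSO stock solutions to give final levels of 1024, 512, 256, 128, 64, 32, 16, 8, 4 and 2 (unit as printed unclear). Plates were incubated at 37 °C for 18–24 h.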

[2] = tested on: Staphylococcus aureus; experiment: Antibacterial activity against Staphylococcus aureus ATCC 12600 after 18 to 24 hrs by liquid broth method; outline: as §1
[3] = tested on: Staphylococcus epidermidis; experiment: Antibacterial activity against Staphylococcus epidermidis ATCC 14990 after 18 to 24 hrs by liquid broth method; outline: as §1
[4] = tested on: Bacillus subtilis; experiment: Antibacterial activity against Bacillus subtilis ATCC 6633 after 18 to 24 hrs by liquid broth method; outline: as §1
[5] = tested on: Acinetobacter baumannii; experiment: Antibacterial activity against Acinetobacter baumannii ATCC 19606 after 18 to 24 hrs by liquid broth method; conditions: ATCC 19606 = CIP 70.34 = JCM 6841; outline: as §1
[6] = tested on: Citrobacter freundii; experiment: Antibacterial activity against Citrobacter freundii ATCC 8090 after 18 to 24 hrs by liquid broth method; outline: as §1
[7] = tested on: Pseudomonas aeruginosa; experiment: Antibacterial activity against Pseudomonas aeruginosa ATCC 9027 after 18 to 24 hrs by liquid broth method; outline: as §1

MIC [1] | MIC [2] | MIC [3] | MIC [4] | MIC [5] [mg/L] | MIC [6] | MIC [7] | Compound
inactive | 512 mg/L (≈ 1220 µM) | > 1020 mg/L | inactive | > 1020 | inactive | 1020 mg/L (≈ 2440 µM) | O=S(=O)(c1ccccc1)c1ccc(-c2n[nH]c(=S)n2/N=C/c2ccccc2)cc1
512 mg/L (≈ 1000 µM) | 512 mg/L (≈ 1000 µM) | inactive | 1020 mg/L (≈ 2010 µM) | 512 (≈ 1000 µM) | > 1020 mg/L | 512 mg/L (≈ 1000 µM) | O=S(=O)(c1ccccc1)c1ccc(-c2nn(CN3CCOCC3)c(=S)n2/N=C/c2ccco2)cc1
> 1020 mg/L | 1020 mg/L (≈ 1820 µM) | inactive | 512 mg/L (≈ 910 µM) | 1020 (≈ 1820 µM) | inactive | > 1020 mg/L | CN(C)c1ccc(/C=N/n2c(-c3ccc(S(=O)(=O)c4ccccc4)cc3)nn(CN3CCOCC3)c2=S)cc1
1020 mg/L (≈ 2230 µM) | inactive | > 1020 mg/L | > 1020 mg/L | > 1020 | 512 mg/L (≈ 1120 µM) | > 1020 mg/L | CCCn1c(-c2ccc(S(=O)(=O)c3ccccc3)cc2)nn(CN2CCOCC2)c1=S
1020 mg/L (≈ 1970 µM) | 512 mg/L (≈ 985 µM) | inactive | 512 mg/L (≈ 985 µM) | > 1020 | > 1020 mg/L | > 1020 mg/L | O=S(=O)(c1ccccc1)c1ccc(-c2nn(CN3CCOCC3)c(=S)n2/N=C/c2ccccc2)cc1
1020 mg/L (≈ 1810 µM) | 512 mg/L (≈ 907 µM) | inactive | 1020 mg/L (≈ 1810 µM) | 512 (≈ 907 µM) | inactive | 1020 mg/L (≈ 1810 µM) | O=[N+]([O-])c1cccc(/C=N/n2c(-c3ccc(S(=O)(=O)c4ccccc4)cc3)nn(CN3CCOCC3)c2=S)c1
> 1020 mg/L | 512 mg/L (≈ 931 µM) | inactive | 512 mg/L (≈ 931 µM) | 512 (≈ 931 µM) | inactive | > 1020 mg/L | COc1ccccc1/C=N/n1c(-c2ccc(S(=O)(=O)c3ccccc3)cc2)nn(CN2CCOCC2)c1=S
512 mg/L (≈ 924 µM) | 1020 mg/L (≈ 1850 µM) | inactive | inactive | 1020 (≈ 1850 µM) | inactive | 1020 mg/L (≈ 1850 µM) | O=S(=O)(c1ccc(Cl)cc1)c1ccc(-c2nn(CN3CCOCC3)c(=S)n2/N=C/c2ccccc2)cc1

More lines, now with the values behind:

Compound | MIC [1] | MIC [2] | MIC [3] | MIC [4] | MIC [5] [mg/L] | MIC [6] | MIC [7]
Nn1c(-c2ccc(S(=O)(=O)c3ccc(Cl)cc3)cc2)n[nH]c1=S | inactive | 1020 mg/L (≈ 2790 µM) | 512 mg/L (≈ 1400 µM) | 1020 mg/L (≈ 2790 µM) | 128 (≈ 349 µM) | 1020 mg/L (≈ 2790 µM) | inactive
CCCn1c(S)nnc1-c1ccc(S(=O)(=O)c2ccc(Br)cc2)cc1 | > 1020 mg/L | 256 mg/L (≈ 584 µM) | inactive | 1020 mg/L (≈ 2340 µM) | 1020 (≈ 2340 µM) | 256 mg/L (≈ 584 µM) | inactive
O=S(=O)(c1ccccc1)c1ccc(-c2n[nH]c(=S)n2/N=C/c2ccco2)cc1 | inactive | 512 mg/L (≈ 1250 µM) | inactive | inactive | 128 (≈ 312 µM) | inactive | 256 mg/L (≈ 624 µM)
CCCn1c(-c2ccc(S(=O)(=O)c3ccc(Cl)cc3)cc2)nn(CN2CCOCC2)c1=S | 1020 mg/L (≈ 2080 µM) | inactive | inactive | > 1020 mg/L | > 1020 | 256 mg/L (≈ 519 µM) | > 1020 mg/L
O=[N+]([O-])c1cccc(/C=N/n2c(-c3ccc(S(=O)(=O)c4ccccc4)cc3)n[nH]c2=S)c1 | inactive | 256 mg/L (≈ 550 µM) | inactive | 512 mg/L (≈ 1100 µM) | 1020 (≈ 2200 µM) | inactive | 512 mg/L (≈ 1100 µM)
CCCn1c(-c2ccc(S(=O)(=O)c3ccc(Br)cc3)cc2)nn(CN2CCOCC2)c1=S | 512 mg/L (≈ 953 µM) | inactive | inactive | > 1020 mg/L | > 1020 | 256 mg/L (≈ 476 µM) | > 1020 mg/L
COc1ccccc1/C=N/n1c(-c2ccc(S(=O)(=O)c3ccccc3)cc2)n[nH]c1=S | inactive | 128 mg/L (≈ 284 µM) | inactive | 128 mg/L (≈ 284 µM) | 256 (≈ 568 µM) | inactive | 512 mg/L (≈ 1140 µM)
Nn1c(-c2ccc(S(=O)(=O)c3ccccc3)cc2)n[nH]c1=S | > 1020 mg/L | 512 mg/L (≈ 1540 µM) | 128 mg/L (≈ 385 µM) | 1020 mg/L (≈ 3080 µM) | 512 (≈ 1540 µM) | > 1020 mg/L | > 1020 mg/L
O=S(=O)(c1ccc(Cl)cc1)c1ccc(-c2n[nH]c(=S)n2/N=C/c2ccccc2)cc1 | inactive | 1020 mg/L (≈ 2250 µM) | 1020 mg/L (≈ 2250 µM) | inactive | 512 (≈ 1130 µM) | inactive | 512 mg/L (≈ 1130 µM)
CN(C)c1ccc(/C=N/n2c(-c3ccc(S(=O)(=O)c4ccccc4)cc3)n[nH]c2=S)cc1 | inactive | 1020 mg/L (≈ 2210 µM) | inactive | 64 mg/L (≈ 138 µM) | 512 (≈ 1100 µM) | inactive | > 1020 mg/L
CCCn1c(S)nnc1-c1ccc(S(=O)(=O)c2ccc(Cl)cc2)cc1 | > 1020 mg/L | 512 mg/L (≈ 1300 µM) | inactive | 1020 mg/L (≈ 2600 µM) | > 1020 | 512 mg/L (≈ 1300 µM) | inactive
CCCn1c(S)nnc1-c1ccc(S(=O)(=O)c2ccccc2)cc1 | > 1020 mg/L | > 1020 mg/L | > 1020 mg/L | > 1020 mg/L | > 1020 | > 1020 mg/L | > 1020 mg/L
O=C(N[C@H](CO)[C@H](O)c1ccc([N+](=O)[O-])cc1)C(Cl)Cl [CHLORAMPHENICOL] | 64 mg/L (≈ 198 µM) | 64 mg/L (≈ 198 µM) | 64 mg/L (≈ 198 µM) | 64 mg/L (≈ 198 µM) | 128 (≈ 396 µM) | 128 mg/L (≈ 396 µM) | 64 mg/L (≈ 198 µM)
